Experimental data reported in ChEMBL document CHEMBL4765452, “Discovery of (E)-N-(4-methyl-5-(3-(2-(pyridin-2-yl)vinyl)-1H-indazol-6-yl)thiazol-2-yl)-2-(4-methylpiperazin-1-yl)acetamide (IHMT-TRK-284) as a novel orally available type II TRK kinase inhibitor capable of overcoming multiple resistant mutants” (Eur J Med Chem, 2020).
pEC50, pIC50: −log10 of the molar value.

What was measured:
[1] = Apparent volume of distribution in Beagle dog at 1 mg/kg, iv; type: ADME, organism-based, Canis lupus familiaris; settings: in vivo, read-out: Vz
[2] = molecular target: T1, High affinity nerve growth factor receptor (Homo sapiens, UniProt P04629); experiment: Inhibition of TEL fused wild type TRKA (unknown origin) transfected in mouse BaF3 cells assessed as reduction in phosphorylation at Y490 residue after 2 hrs by Western blot analysis; type: cell-based
In short: (§1)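 Isogenic BaF3 lines, made in-house, grown in RPMI 1640 with 10% FBS and 1% penicillin/streptomycin at 37 °C under 5% CO2. Serially diluted compound added for 2 h. Cells collected and lysed, and lysates analysed by western blotting for phospho-TRK. EC50 derived from the blots.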

[3] = Toxicity in mouse xenografted with mouse BAF3 cells harboring TEL fused TRKA assessed as effect on animals behaviour at 40 to 80 mg/kg, po administered once daily for 10 days; type: organism-based; settings: in vivo, 240 h, dose 40-80 mg/kg/day, time 10 day
In short: (§2)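 nu/nu mice were given subcutaneous right-flank implants in 1:1 DMEM/matrigel: 1 million BaF3 fusion cells or 5 million KM-12-LUC cells. Oral gavage started at 150–200 mm3 (xenograft) or 200–400 mm3 (allograft). Dosing used 40 or 80 mg/kg in HKI vehicle (0.5% methylcellulose/0.4% Tween 80 in ddH2O), with 5 mice per group. Body weight was recorded daily and behaviour observed.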

[4] = molecular target: T1, High affinity nerve growth factor receptor; experiment: Inhibition of human TRKA by Z-LYTE or ADP-Glo assay
In short: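 Purified kinase proteins tested biochemically in Z'LYTE or ADP-Glo format.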

[5] = Half life in Sprague-Dawley rat at 1 mg/kg, iv; type: ADME, organism-based; settings: in vivo
[6] = Apparent clearance in mouse at 1 mg/kg, iv; type: ADME, organism-based; settings: in vivo
[7] = Cmax in Sprague-Dawley rat at 10 mg/kg, po; type: ADME, organism-based; design: route oral, dose 10 mg/kg; settings: in vivo
BaF3 [8] = experiment: Antitumor activity against mouse BAF3 cells harboring TEL fused TRKC allografted in nude mouse assessed as tumor growth inhibition at 40 mg/kg, po administered once daily for 10 days relative to control; type: functional; settings: 240 h, time 10 day, read-out: TGI
In short: (§3)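 Nu/nu mice given 1 million BaF3 cells (TEL-TRKA, TEL-TRKB, TEL-TRKC, LMNA-TRKA-F589L or LMNA-TRKA-G667S) in DMEM, 1:1 with matrigel, injected subcutaneously into the right flank; oral gavage began at 200–400 mm³, 5 mice per group, compound in 0.5% methylcellulose/0.4% Tween 80 in ddH₂O, 10 days; tumor volume [(W²×L)/2] and body weight recorded daily; TGI versus vehicle.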

[9] = Half life in mouse at 1 mg/kg, iv; type: ADME, organism-based; settings: in vivo
[10] = tested on: High affinity nerve growth factor receptor (Homo sapiens), P04629 [G595R]; experiment: Inhibition of LMNA fused TRKA G595R mutant (unknown origin) transfected in mouse BAF3 cells assessed as growth inhibition after 72 hrs by CCK8 assay; type: cell-based
[11] = Toxicity in mouse xenografted with mouse BAF3 cells harboring […] TRKA-F589L mutant assessed as effect on abnormal behaviour at 40 to 80 mg/kg, po administered once daily for 10 days; type: organism-based; settings: in vivo, 240 h, dose 40-80 mg/kg/day, time 10 day; in short: as §2
[12] = Half life in Beagle dog at 1 mg/kg, iv; type: ADME, organism-based, Canis lupus familiaris; settings: in vivo
[13] = Apparent volume of distribution in Sprague-Dawley rat at 1 mg/kg, iv; type: ADME, organism-based; settings: in vivo, read-out: Vz
[14] = molecular target: T1, High affinity nerve growth factor receptor; experiment: Inhibition of TRKA in human KM-12-LUC cells assessed as reduction in AKT phosphorylation at T308 residue after 2 hrs by Western blot analysis; type: cell-based, KM12-Luc
In short: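 KM-12-LUC (TPM3-TRKA fused colon cancer cells) grown in RPMI 1640 with 10% FBS and 1% penicillin/streptomycin at 37 °C under 5% CO2. Serially diluted compound added for 2 h. Lysates western blotted for phospho-AKT (T308/S473) and phospho-ERK1/2 (T202/Y204).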

BaF3 [15] = experiment: Antitumor activity against mouse BAF3 cells harboring LMNA fused TRKA-G667S mutant allografted in nude mouse assessed as tumor growth inhibition at 40 mg/kg, po administered twice daily for 10 days relative to control; type: functional; settings: 240 h, time 10 day, read-out: TGI; in short: as §3
[16] = molecular target: High affinity nerve growth factor receptor (Homo sapiens, UniProt P04629, G667C); experiment: Inhibition of LMNA fused TRKA G667C mutant (unknown origin) transfected in mouse BaF3 cells assessed as reduction in phosphorylation at Y490 residue after 2 hrs by Western blot analysis; type: cell-based; in short: as §1
[17] = AUC (0 to t) in mouse at 10 mg/kg, po; type: ADME, organism-based; design: dose 10 mg/kg; settings: in vivo
In short: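 Intravenous and oral arms were run in parallel in each species (mice, Sprague Dawley rats, beagle dogs). Exposure is reported as AUC0-t in ng/mL·h.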

[18] = Cmax in Beagle dog at 1 mg/kg, iv; type: ADME, organism-based, Canis lupus familiaris; design: route intravenous, dose 1 mg/kg; settings: in vivo
[19] = molecular target: High affinity nerve growth factor receptor (Homo sapiens, UniProt P04629, G595R); experiment: Inhibition of LMNA fused TRKA G595R mutant (unknown origin) transfected in mouse BaF3 cells assessed as reduction in phosphorylation at Y490 residue after 2 hrs by Western blot analysis; type: cell-based
BaF3 [20] = experiment: Antitumor activity against mouse BAF3 cells harboring TEL fused TRKA allografted in nude mouse assessed as tumor growth inhibition administered orally once daily for 10 days; type: functional, cell-based; settings: dose 40-80 mg/kg/day, time 10.0 day; in short: as §3
[21] = Oral bioavailability in Sprague-Dawley rat at 10 mg/kg; type: ADME, organism-based; settings: in vivo
In short: (§4)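 Single-dose PK in mice, Sprague Dawley rats and beagle dogs, given i.v. (1 mg/kg) or p.o. (10 mg/kg mice and rats; 5 mg/kg dogs). AUC0-t, T1/2, Tmax and oral bioavailability (F) derived from plasma profiles.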

[22] = Half life in Beagle dog at 5 mg/kg, po; type: ADME, organism-based, Canis lupus familiaris; settings: in vivo
[23] = Oral bioavailability in mouse at 10 mg/kg; type: ADME, organism-based; settings: in vivo; in short: as §4
[24] = tested on: High affinity nerve growth factor receptor (Homo sapiens), P04629 [G667C]; experiment: Inhibition of LMNA fused TRKA G667C mutant (unknown origin) transfected in mouse BAF3 cells assessed as growth inhibition after 72 hrs by CCK8 assay; type: cell-based
In short: (§5)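 TEL- or LMNA-fusion isogenic BaF3 lines grown in RPMI 1640 with 10% FBS and 1% penicillin/streptomycin at 37 °C, 5% CO₂; suspension cells collected by spinning at 800 rpm for 4 min before use; growth inhibition scored as GI₅₀.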

[25] = Tmax in Beagle dog at 1 mg/kg, iv; type: ADME, organism-based, Canis lupus familiaris; settings: in vivo; in short: as §4
[26] = Antiproliferative activity in mouse BAF3 cells assessed as growth inhibition after 72 hrs by CCK8 assay; type: cell-based; in short: as §5
[27] = Antitumor activity against human […] cells xenografted in nude mouse assessed as tumor growth inhibition at 40 mg/kg, po administered once daily for 10 days relative to control; type: functional; settings: KM12-Luc, 240 h, time 10 day, read-out: TGI
In short: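 Nu/nu mice given 5 million KM-12-LUC cells in DMEM, 1:1 with matrigel, injected subcutaneously into the right flank; oral gavage started at tumor size 150–200 mm³, 5 mice per group, compound in 0.5% methylcellulose/0.4% Tween 80 in ddH₂O; body weight and tumor volume [(W²×L)/2] measured daily; TGI versus vehicle.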

[28] = Oral bioavailability in Beagle dog at 5 mg/kg; type: ADME, organism-based, Canis lupus familiaris; settings: in vivo; in short: as §4

T1 sequence (P04629 whole entry, the tested form may be a part): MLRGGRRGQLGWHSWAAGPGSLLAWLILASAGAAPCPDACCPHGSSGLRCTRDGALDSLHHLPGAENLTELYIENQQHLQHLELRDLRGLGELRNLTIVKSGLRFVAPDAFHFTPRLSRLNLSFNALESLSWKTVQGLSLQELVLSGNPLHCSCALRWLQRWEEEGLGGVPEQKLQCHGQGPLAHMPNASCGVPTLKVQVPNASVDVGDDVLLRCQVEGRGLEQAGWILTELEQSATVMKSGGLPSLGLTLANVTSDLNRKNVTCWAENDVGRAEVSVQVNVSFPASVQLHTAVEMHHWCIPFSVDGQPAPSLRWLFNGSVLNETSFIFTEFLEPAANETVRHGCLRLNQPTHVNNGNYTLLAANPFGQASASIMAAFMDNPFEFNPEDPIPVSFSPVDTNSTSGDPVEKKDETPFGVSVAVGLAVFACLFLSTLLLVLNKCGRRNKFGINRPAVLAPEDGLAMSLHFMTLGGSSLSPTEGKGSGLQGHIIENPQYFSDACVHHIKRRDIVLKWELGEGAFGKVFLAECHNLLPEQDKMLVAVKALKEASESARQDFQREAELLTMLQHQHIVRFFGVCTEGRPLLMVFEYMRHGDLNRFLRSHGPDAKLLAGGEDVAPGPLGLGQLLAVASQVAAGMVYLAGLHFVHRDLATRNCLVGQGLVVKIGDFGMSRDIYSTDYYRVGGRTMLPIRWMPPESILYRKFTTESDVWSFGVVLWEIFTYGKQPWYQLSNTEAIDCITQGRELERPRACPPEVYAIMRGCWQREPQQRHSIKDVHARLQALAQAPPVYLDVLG
High affinity nerve growth factor receptor (Homo sapiens), P04629 [G595R], sequence (P04629 whole entry G595R, looked up, the tested form may be a part): as the sequence (P04629 whole entry, the tested form may be a part) above, with G595R counted along it
High affinity nerve growth factor receptor (Homo sapiens), P04629 [G667C], sequence (P04629 whole entry G667C, looked up, the tested form may be a part): as the sequence (P04629 whole entry, the tested form may be a part) above, with G667C counted along it
High affinity nerve growth factor receptor (Homo sapiens, UniProt P04629, G667C), sequence (P04629 33-796 G667C limits assumed): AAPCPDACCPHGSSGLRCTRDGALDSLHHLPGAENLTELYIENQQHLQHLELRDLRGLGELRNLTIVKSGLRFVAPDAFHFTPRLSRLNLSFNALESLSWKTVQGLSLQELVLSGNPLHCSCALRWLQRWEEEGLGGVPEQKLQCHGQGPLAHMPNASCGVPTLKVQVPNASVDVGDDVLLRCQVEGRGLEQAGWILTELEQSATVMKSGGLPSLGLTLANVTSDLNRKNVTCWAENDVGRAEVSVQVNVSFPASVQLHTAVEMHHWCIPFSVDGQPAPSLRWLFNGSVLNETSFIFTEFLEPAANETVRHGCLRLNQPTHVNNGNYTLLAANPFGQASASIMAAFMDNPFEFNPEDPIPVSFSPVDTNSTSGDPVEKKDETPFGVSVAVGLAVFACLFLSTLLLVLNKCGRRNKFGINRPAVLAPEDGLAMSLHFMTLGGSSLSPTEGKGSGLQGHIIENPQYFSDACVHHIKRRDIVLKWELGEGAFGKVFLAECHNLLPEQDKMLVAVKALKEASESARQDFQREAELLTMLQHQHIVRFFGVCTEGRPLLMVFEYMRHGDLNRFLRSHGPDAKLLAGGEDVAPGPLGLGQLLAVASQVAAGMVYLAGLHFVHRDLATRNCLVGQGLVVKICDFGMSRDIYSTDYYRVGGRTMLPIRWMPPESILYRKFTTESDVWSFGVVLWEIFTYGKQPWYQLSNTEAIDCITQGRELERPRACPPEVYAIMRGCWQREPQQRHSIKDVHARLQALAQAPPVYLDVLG
High affinity nerve growth factor receptor (Homo sapiens, UniProt P04629, G595R), sequence (P04629 33-796 G595R limits assumed): as the sequence (P04629 33-796 G667C limits assumed) above, with G563R, C635G counted along it

For `Cc1nc(NC(=O)CN2CCN(C)CC2)sc1-c1ccc2c(/C=C/c3ccccn3)n[nH]c2c1`, the Vd [1] was 17.5 L/kg, the pEC50 [2] was 7.59 and the Activity [3] was “Non-Toxic”. The pIC50 [4] was 7.98, the t1/2 [5] was 2.7 h and the CLz/F [6] was 1302 mL/h/kg. It also gave a Cmax [7] of 139 ng/mL, an inhibition in vivo at 40 mg/kg/day (BaF3 [8]) of 40.6% and a t1/2 [9] of 2.6 h. The GI50 [10] was 194 nM, the Activity [11] was “Non-Toxic” and the t1/2 [12] was 1.8 min. The Vd [13] was 9.68 L/kg, the pEC50 [14] was > 7.52 and the inhibition in vivo at 40 mg/kg (BaF3 [15]) was 64.9%. The pEC50 [16] was 7.17, the AUC(0-t) [17] was 1430 ng·h/mL and the Cmax [18] was 284 ng/mL. For the same compound, the pEC50 [19] was 6.92, the Activity (BaF3 [20]) was “Dose-dependent effect” and the bioavailability [21] was 26%. For the same compound, the t1/2 [22] was 11.8 h, the bioavailability [23] was 20% and the GI50 [24] was 34 nM. For the same compound, the Tmax [25] was 4.8 min, the GI50 at 72 h [26] was 1400 nM and the inhibition in vivo at 40 mg/kg/day [27] was 93.4%. The bioavailability [28] was 35%.
